Screening data as filed in PubChem BioAssay.
Hits are enriched below; roughly 3.8% of the tested compounds scored in any of these assays.
Yeast lifespan up: yeast lifespan extension | inhibition of the nicotinamide effect, % at 10 µM | S. cerevisiae growth with nicotinamide, OD615; deaD strain in restrictive glucose medium | actives 0.68% (n = 130,000);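 active = inhibition above a set limit, placed 3 SD over the median of all compounds, cut at about 26% in these data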;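 note: 0% = nicotinamide-treated wells and 100% = cells grown without nicotinamide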
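Assay system: engineered S. cerevisiae DeaD replicative-lifespan strain, galactose-grown log-phase cells; Buffer or medium: CSMM-D glucose medium, restrictive; Probe or stimulus: nicotinamide 1.5 mM; Compound: single dose 10 µM compound, 0.25% DMSO; Schedule: 4 h preincubation then 48 h treatment at 30 °C; Technique: OD615 measurement.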
BB579 growth dn: reduces growth of yeast BB579 in restrictive medium; S. cerevisiae BB579 growth, OD615, 48 h; inhibition, % at 10 µM; actives 0.51% (n = 140,000); AID 804;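 active = inhibition above a set limit, 3 SD over the mean compound inhibition, cut at about 44% in these data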
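System: Saccharomyces cerevisiae DeaD strain BB579, replicative lifespan model yeast. Buffer or medium: restrictive glucose-based CSMM-D medium. Doses: one dose, 10 µM compound with 0.25% DMSO. Timing: 4 h preincubation and 48 h exposure at 30 °C. Detection: turbidity as optical density at 615 nm. Benchmarks: amphotericin B 10 µg/mL, positive.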
Measles CPE: protection of cells from measles virus; Measles virus-infected cells, CPE protection, absorbance; actives 1.5% (n = 140,000); protection (pct of control), % at 4 µM; AID 841; in the data active = protection mostly above about 24%, no sharp cut-off; inactive = mostly below about 26%
RAM inhibit: inhibitors of the yeast RAM network; actives 1.8% (n = 190,000); inhibition, % at 50 µM; AID 868; S. cerevisiae dse1pr::URA3 reporter, 5-FOA growth OD615, 2 d; analog-sensitive cbk1-as2 kinase mutant strain;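 active = inhibition above a set limit, 3 SD over mean compound inhibition, cut at about 8.4% in these data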;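 note: 0% = DMSO-only wells with no growth and 100% = 10 µM 1-NA-PP1 full growth; inhibition rescues growth on 5-FOA so higher OD means more RAM inhibition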
* = called active by the depositor.

`CCn1c(C(=O)NCCCc2ccccc2)cc2sccc21` gave Yeast lifespan up 4.8, BB579 growth dn -19.6, Measles CPE 5.4 and RAM inhibit 10.3*.
For COc1cc(/C=C/C(=O)c2ccc(F)cc2)cc(OC)c1OC the results were RAM inhibit 0.5.
For CC(=O)c1ccc(NC(=O)/C(=C\c2cccs2)NC(=O)c2ccco2)cc1 the results were RAM inhibit 0.6.
Screening COc1ccc(C(=O)C2CCCN(C(=O)CCc3scnc3C)C2)c(C)c1 (stereo not drawn) returned RAM inhibit 0.1.
`COc1cccc(OC)c1C(=O)NN1CCCCC1` gave Yeast lifespan up -4.3, BB579 growth dn -47.2, Measles CPE 35.3* and RAM inhibit 0.8.
For O=C(O)c1n[nH]c2c1CCCC2 the results were Yeast lifespan up -2.6, BB579 growth dn -8.2, Measles CPE 13.7 and RAM inhibit 0.6.
CC(C)CN(CC(C)C)c1nnc(N)s1 was read as Yeast lifespan up 2.0, BB579 growth dn -15.2, Measles CPE 28.4* and RAM inhibit -0.9.
For CCOc1ccc(-c2nc(-c3ccc(OC)cc3)no2)cc1OCC the results were Yeast lifespan up -3.2, BB579 growth dn -65.8, Measles CPE 10.1 and RAM inhibit 9.1*.
Screening COC(=O)[C@@H]1CCCN1C(=O)CCc1nnc(CCC2CCCCC2)o1 returned RAM inhibit 2.5.
Screening CCS(=O)(=O)c1ccc(C(=O)Nc2ccccc2)c(Cl)c1Cl returned Yeast lifespan up 9.8, BB579 growth dn -32.1, Measles CPE 89.2* and RAM inhibit 0.8.
For Cc1cs/c(=N\N=C2CCCCC2)n1Cc1ccco1 the results were RAM inhibit 0.7.
`Cc1ccc(-c2nnn(CC(=O)N(c3cnc4ccccc4c3)C(C(=O)NC3CCCC3)c3ccncc3)n2)o1` (stereo not drawn) gave RAM inhibit 8.6*.
Cc1c(Cl)cccc1NC(=O)CN1CCN(CCN=CC2=C(O)CC(c3ccccc3)CC2=O)CC1 (stereo not drawn) was read as RAM inhibit -0.5.
Screening Cc1ccccc1OCC(=O)OC(C(=O)c1ccccc1)c1ccccc1 (stereo not drawn) returned Yeast lifespan up -2.1, BB579 growth dn -34.8, Measles CPE 8.2 and RAM inhibit 10.2*.
CN(C)CCNC=C(C(=O)Nc1ccc(Cl)cc1Cl)C(=O)Nc1ccc(Cl)cc1Cl was read as Yeast lifespan up -21.0, BB579 growth dn 98.9*, Measles CPE 11.5 and RAM inhibit 9.0*.
`O=S1(=O)Cc2cc3ccccc3cc2C1` gave RAM inhibit 1.6.
CC(=O)Nc1ccc(S(=O)(=O)N(C)c2ccc(O)cc2)cc1 was read as Yeast lifespan up 8.5, BB579 growth dn -16.9, Measles CPE 43.6* and RAM inhibit 0.0.
Screening Cn1c(SC2CCCCC2=O)nnc1-c1ccccc1F (stereo not drawn) returned RAM inhibit 1.3.
COc1ccccc1C(=O)NNC(=O)c1sccc1-n1cccc1 was read as RAM inhibit -0.6.
Screening CCCn1c(C)cc(C(=O)COC(=O)c2ccc[nH]c2=O)c1C returned Yeast lifespan up 25.4, BB579 growth dn 44.9*, Measles CPE 8.8 and RAM inhibit 2.2.
For COc1ccc(NC(=O)C(CC(=O)O)Cc2ccc(C)cc2)cc1 (stereo not drawn) the results were RAM inhibit -0.7.
For O=C(COc1c(F)c(F)c(C(F)(F)F)c(F)c1F)Nc1ccc(N2CCOCC2)c(Cl)c1 the results were Yeast lifespan up -4.2, BB579 growth dn -21.9, Measles CPE 5.3 and RAM inhibit 5.1.
COc1ccc(C(=O)n2nnc3ccccc32)cc1OC was read as Yeast lifespan up 22.6, BB579 growth dn -57.0, Measles CPE 6.1 and RAM inhibit 0.8.
`Cc1ccc(Oc2ncccc2COC(=O)Nc2ccccc2C)cc1` gave RAM inhibit 2.9.
Oc1c(CN2CCN(c3ccccn3)CC2)cc(Cl)c2cccnc12 was read as Yeast lifespan up -3.4, BB579 growth dn 59.3*, Measles CPE -0.4 and RAM inhibit -1.2.
For COc1cc(S(=O)(=O)Nc2cccc(C)c2)ccc1N=Cc1c(C)[nH]n(-c2ccccc2)c1=O the results were Yeast lifespan up -4.9, BB579 growth dn -32.5, Measles CPE 19.6 and RAM inhibit 8.5*.
Screening O=c1c2ccccc2nc(SCc2ccccc2Cl)n1Cc1ccccc1 returned Yeast lifespan up -6.1, BB579 growth dn -26.4, Measles CPE 19.2 and RAM inhibit 8.9*.
`O=C(Nc1ccc(Oc2cccc3ccccc23)cc1)c1ccco1` gave Yeast lifespan up -19.9, BB579 growth dn -26.9, Measles CPE 8.4 and RAM inhibit 9.2*.
For O=C(O)c1ccc(NCCC2=CCCCC2)c([N+](=O)[O-])c1 the results were RAM inhibit 3.1.
For O/N=C/c1cc(Cl)ccc1OCc1cccc2ccccc12 the results were Yeast lifespan up -8.6, BB579 growth dn 75.6*, Measles CPE 5.0 and RAM inhibit 3.2.
For COc1ccc(NC(=S)N2CCN(CCN=CC3=C(O)CC(c4ccccc4)CC3=O)CC2)cc1 (stereo not drawn) the results were Yeast lifespan up 49.8*, BB579 growth dn -35.1, Measles CPE 11.1 and RAM inhibit -0.1.
`COC(=O)CSc1nc(-c2ccccc2)c2c(c1C#N)CCCC2` gave Yeast lifespan up 0.3, BB579 growth dn -51.9, Measles CPE 16.5 and RAM inhibit 8.6*.
`CCOc1ccc(NC(=O)Cn2nnc(-c3ccccc3NC(=O)c3cccs3)n2)cc1` gave Yeast lifespan up -3.0, BB579 growth dn -19.1, Measles CPE 19.0 and RAM inhibit 8.4*.
For CCOC(=O)Cc1nnc(NC(=O)COc2ccc(OC)cc2)s1 the results were Yeast lifespan up -9.1, BB579 growth dn -28.4, Measles CPE 22.7* and RAM inhibit 1.9.
CC(=O)N(Cc1ccccc1C)c1cccc(C)c1C was read as RAM inhibit 1.9.
`C[n+]1cc(C(=O)N2CCCCC2)ccc1/C=C/c1c[nH]c2ccccc12` gave RAM inhibit 0.6.
N#CCSCC(=O)Nc1ccc(F)cc1 was read as Yeast lifespan up -4.1, BB579 growth dn 1.6, Measles CPE 53.7* and RAM inhibit 0.8.
For CCCCn1c(=O)c(CCC(=O)OCC(=O)NCc2ccc(OC)c(OC)c2)nc2ccccc21 the results were RAM inhibit 5.2.
For CC(=O)OC1=C(C#N)Cn2ccc3cccc1c32 the results were Yeast lifespan up 35.2, BB579 growth dn -64.7, Measles CPE 57.5* and RAM inhibit 1.5.
O=C(NCCN1CCOCC1)c1cc(Cl)ccc1[N+](=O)[O-] was read as Yeast lifespan up 0.4, BB579 growth dn -37.6, Measles CPE 32.4* and RAM inhibit 1.5.
NNc1ncnc2scc(-c3ccc(Cl)cc3)c12 was read as Yeast lifespan up 4.2, BB579 growth dn -21.7, Measles CPE 13.8 and RAM inhibit 0.3.
